Positions of bridges follow the written chain, without caps; N, C: chain ends. Non-standard residues stand in square brackets, D forms with d. No end group written: not given here. *: point of attachment. DOTA = O=C(O)CN1CCN(CC(=O)O)CCN(CC(=O)*)CCN(CC(=O)O)CC1; Nle = CCCC[C@H](N)C(=O)O
Legend:
[1] = tested on: B16/F1 melanoma cells; experiment: Cellular efflux in B16/F1 melanoma cells; type: cell-based; conditions: 2 h after incubating cells in culture medium
How it was run: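 B16/F1 cells were loaded with ¹¹¹In-labelled test compound for 2 h at 25°C, then given 2 ice-cold PBS rinses to remove non-specifically bound activity. Radioactivity released into the culture medium was monitored. At 20, 40, 60, 90 and 120 min, cell-surface and intracellular radioactivity were collected separately and gamma-counted.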

[2] = Urinary metabolites by RP-HPLC; type: in vivo, mouse; conditions: urine, 2 h post-injection
How it was run: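 A C57 mouse bearing a B16/F1 flank tumour (1×10⁶ cells s.c., 10 days) received 37 MBq (1 mCi) ¹¹¹In-labelled test compound via the tail vein. It was euthanized at 2 h and urine collected. Urine was centrifuged at 16,000g for 5 min, and aliquots were analysed by RP-HPLC using a 20-min 18–28% acetonitrile/20 mM HCl gradient.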

[3] = tested on: B16/F1 melanoma cells; experiment: Cellular internalization in B16/F1 melanoma cells; type: cell-based; conditions: 25°C
How it was run: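 B16/F1 cells, washed twice in binding medium (DMEM, 25 mM HEPES pH 7.4, 0.2% BSA, 0.3 mM 1,10-phenanthroline), incubated at 25°C for 20, 40, 60, 90 and 120 min (n=3) with ~200,000 cpm HPLC-purified ¹¹¹In-labelled test compound. Cells rinsed in ice-cold 0.2% BSA/0.01 M PBS pH 7.4. Membrane-bound activity stripped with 40 mM sodium acetate pH 4.5, 0.9% NaCl, 0.2% BSA. Internalized activity recovered by 1 N NaOH lysis (5 min). Both fractions gamma-counted.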

[4] = In vitro serum stability in mouse serum monitored by RP-HPLC; type: in vitro ADME; conditions: 37 °C, 24 h
How it was run: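 Test compound was labelled with ¹¹¹In in 0.5 M NH₄OAc pH 4.5 at 75°C for 45 min, and unbound ¹¹¹In was scavenged with EDTA. It was purified by C-18 RP-HPLC (20-min 18–28% acetonitrile gradient in 20 mM HCl). The purified label was incubated in mouse serum at 37°C for 24 h, with degradation monitored by RP-HPLC.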

[5] = Biodistribution in B16/F1 melanoma-bearing C57 mice; type: in vivo, mouse; conditions: female, C57, mouse, urine, iv, 0.037 MBq, total radioactivity, percent injected dose, 0.5 h post-injection
[6] = tested on: B16/F1 melanoma-bearing C57 mice; experiment: as above; type: in vivo, mouse
[7] = tested on: MC1 receptor; conditions: cited from earlier work
[8] = target: melanocortin-1 (MC1) receptor (Mus musculus, UniProt Q01727); conditions: read-out: MC1 receptor binding affinity; B16/F1 cells; ref [17], [21]; cited from earlier work
[9] = tested on: B16/F1 melanoma-bearing C57 mice; conditions: mouse, in vivo, 4 h; cited from earlier work

Chain of melanocortin-1 (MC1) receptor (Q01727 whole entry): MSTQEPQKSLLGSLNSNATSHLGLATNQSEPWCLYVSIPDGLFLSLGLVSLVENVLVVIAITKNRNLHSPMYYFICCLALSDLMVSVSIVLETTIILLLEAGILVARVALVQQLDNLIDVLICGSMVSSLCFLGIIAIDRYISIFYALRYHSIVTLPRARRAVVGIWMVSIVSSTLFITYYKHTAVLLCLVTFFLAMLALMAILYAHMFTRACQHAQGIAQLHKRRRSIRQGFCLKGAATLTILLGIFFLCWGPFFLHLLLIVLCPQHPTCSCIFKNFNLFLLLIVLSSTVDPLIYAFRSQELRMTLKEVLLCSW

CCCC[C@H](NC(=O)CN1CCN(CC(=O)O)CCN(CC(=O)O)CCN(CC(=O)O)CC1)C(=O)N[C@H]1CC(=O)NCCCC[C@@H](C(N)=O)NC(=O)[C@H](Cc2c[nH]c3ccccc23)NC(=O)[C@H](CCCNC(=N)N)NC(=O)[C@@H](Cc2ccccc2)NC(=O)[C@H](Cc2c[nH]cn2)NC1=O [^111In-DOTA-Nle-CycMSHhex, metal not drawn]
Internalized activity remained inside the cells [1]: 89.5±1.9%
Urinary metabolite analysis by RP-HPLC [2]: remained intact
Cellular uptake activity internalized ([3]; 20 min post incubation): 72.9±3.5%
Cellular uptake activity internalized ([3]; 120 min post incubation): 88.3±0.7%
Stability in mouse serum [4]: stable
dose excreted at 0.5 h [5]: 57 ± 3.91%
Tumor uptake with NDP-MSH co-injection as percent of tumor uptake without ([6]; 10 μg non-radiolabeled NDP-MSH co-injection, 2 h): 4.2%
Reduction of kidney uptake value by L-lysine co-injection ([6]; 2 h post-injection): 30%
Renal uptake value as percent of that of ^111In-DOTA-GlyGlu-CycMSH ([6]; 2 h post-injection): 72.8%
Tumor uptake value, times that of ^111In-DOTA-GlyGlu-CycMSH ([6]; 2 h post-injection): 1.86 times
Tumor uptake value, times that of ^111In-DOTA-Re(Arg^11)CCMSH ([6]; 2 h post-injection): 1.12 times
Renal uptake value as percent of that of ^111In-DOTA-GlyGlu-CycMSH ([6]; 4 h post-injection): 82.4%
Tumor uptake value, times that of ^111In-DOTA-Re(Arg^11)CCMSH ([6]; 4 h post-injection): 0.98 times
Tumor uptake value, times that of ^111In-DOTA-Re(Arg^11)CCMSH ([6]; 24 h post-injection): 1.29 times
Percent of tumor activity at 2 h post-injection remaining in tumors at 24 h ([6]; 24 h vs 2 h post-injection): 54.3%

Ac-Nle-c[Asp-His-DPhe-Arg-Trp-Lys(CONH2)] [MT-II]
MC1 receptor binding affinity compared with native α-MSH peptide ([7]; ref [27], [28]): higher MC1 receptor binding affinity
MC1 receptor dissociation rate compared with native α-MSH peptide ([7]; ref [27], [28]): slower MC1 receptor dissociation rate

DOTA-Gly-Glu-c[Lys-Nle-Glu-His-DPhe-Arg-Trp-Gly-Arg-Pro-Val-Asp] ({DOTA}-GEK[Nle]EH[dF]RWGRPVD; lactam 3-14; not fully specified) [DOTA-GlyGlu-CycMSH]
IC50 [8]: 0.9 nM

[Ac-Nle^4,Asp^5,D-Phe^7,Lys^11(pz-^99mTc(CO)3)]α-MSH4–11
Melanoma uptake [9]: 4.24 ± 0.94 %ID/g

[Nle^4, D-Phe^7]- α-MSH [NDP-MSH]
Affinity for the MC1 receptor present on the melanoma cells ([7]; stated without reference): picomolar

^99mTc(CO)3-pz-βAla-Nle-cyclo[Asp-His-D-Phe-Arg-Trp-Lys]-NH2
Kidneys uptake [9]: 32.12 ± 1.57 %ID/g
Liver uptake [9]: 22.86 ± 1.17 %ID/g
Melanoma uptake [9]: 11.31 ± 1.81 %ID/g

Source: article PMC2998183 (Journal of nuclear medicine : official publication, Society …, 2010)
